Experimental data: ChEMBL document CHEMBL4513216, “Probing the Open Global Health Chemical Diversity Library for Multistage-Active Starting Points for Next-Generation Antimalarials” (ACS Infect Dis, 2020)

Test: Toxicity liver stage against HepG2, at 10uM
Format: cell-based
Design: test concentration 10 uM, cell line HepG2-A16-CD81EGFP
Settings: human, HepG2-A16-CD81EGFP cells; read-out: INHIBITION
How it was run: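 Uninfected HepG2-A16-CD81EGFP cells, 3 × 10^3 per well, 1536-well, plated on prespotted compound at 10 μM final, parasite-free screening media added to match infected plates; puromycin 10 μM positive, DMSO 0.5% negative; run in parallel with 48 h PbLuc assay at 37 °C, 5% CO2; viability by CellTiter-Glo luminescence, normalized to controls.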

O=S(=O)(CCN1CCN(c2ccccc2O)CC1)c1ccc(Cl)cc1
cytotoxicity at 10 µM: 14.4%

O=C1CO[C@H](c2ccc(NS(=O)(=O)Cc3ccccc3)cc2)[C@@H](CO)N1
cytotoxicity at 10 µM: 40.8%

CCc1nc(-c2ccc(C(=O)N3CCC4(CC3)OCCO4)cc2)no1
cytotoxicity at 10 µM: 4.32%

COc1ccc(-c2nc(C#N)c(N(C)C)o2)cc1OC
cytotoxicity at 10 µM: -4.91%

CN1C(=O)COc2ccc(C(=O)Cn3cnc4ccccc4c3=O)cc21
cytotoxicity at 10 µM: -0.894%

O=S(=O)(NCC1(O)CCOc2ccccc21)c1ccccc1Br (configuration not stated)
cytotoxicity at 10 µM: 8.45%

CN(C)Cc1nn(C)c2c1CN(C(=O)Nc1cccc(F)c1)C2
cytotoxicity at 10 µM: 4.23%

Cc1nc([C@@H]2C[C@H]3CN(Cc4scnc4C)C[C@H]3O2)no1
cytotoxicity at 10 µM: -127%

O=C1Nc2ccccc2CC12CCN(CCO)C2 (configuration not stated)
cytotoxicity at 10 µM: 6.62%

CCN1C(=O)C2(CCOCC2)c2cc(NC(=O)c3csnn3)ccc21
cytotoxicity at 10 µM: 0.223%

COc1cccc(C(=O)N2CCc3ncnc(C)c3CC2)c1
cytotoxicity at 10 µM: -12.6%

CC(C(=O)N1CCN(c2ccccc2)CC1)n1cc(Br)cn1 (configuration not stated)
cytotoxicity at 10 µM: 7.47%

Cc1nn(C)c2c(N3CCN(C(=O)C4CCC4)CC3)ncnc12
cytotoxicity at 10 µM: 1.78%

Cc1nonc1CNC(=O)C(C)Oc1cccc(F)c1 (configuration not stated)
cytotoxicity at 10 µM: 1.22%

COCCCNS(=O)(=O)c1ccc2c(c1)NC(=O)C(C)O2 (configuration not stated)
cytotoxicity at 10 µM: 1.52%

CN1CCOC(C(=O)Nc2nc(-c3ccccc3F)n[nH]2)C1 (configuration not stated)
cytotoxicity at 10 µM: 8.65%

NC1(c2nc(-c3cccs3)cc(=O)[nH]2)CCCC1
cytotoxicity at 10 µM: 4.19%

O=C(Cn1nc(-c2ccc(F)cc2)oc1=O)NCC1CCCO1 (configuration not stated)
cytotoxicity at 10 µM: 1.62%

CNC(=O)NC(=O)CN1CCc2c(Br)ccc(F)c2C1
cytotoxicity at 10 µM: -9.3%

COC(=O)C1CCN(C(=O)Cn2ccc(-c3ccccc3)n2)CC1
cytotoxicity at 10 µM: -1.22%

Cn1ccc(N2CCCC(NC(=O)c3ccc(Cl)o3)C2=O)n1 (configuration not stated)
cytotoxicity at 10 µM: -2.51%

O=C(NS(=O)(=O)c1ccc(F)c(F)c1)c1cscn1
cytotoxicity at 10 µM: -5.64%

COc1ccnc(N2CCc3ccc(OC(F)F)cc3C2)n1
cytotoxicity at 10 µM: -4.32%

Cc1nc(CN2CCCN(CCCc3ccccc3)CC2)no1
cytotoxicity at 10 µM: 11.3%

CC(=O)c1cccc(NC(=O)NCCCc2nc(C(C)C)no2)c1
cytotoxicity at 10 µM: 2.16%

CN(C)c1ncccc1CNC(=O)NCc1ccco1
cytotoxicity at 10 µM: -3.26%

O=C(CC1CCCN1S(=O)(=O)N1CCCCC1)c1cccs1 (configuration not stated)
cytotoxicity at 10 µM: 6.31%

CCSc1cc(C(=O)NCCC(=O)N(C)C)ccn1
cytotoxicity at 10 µM: -5.41%

CNC(=O)COc1ccc(-c2ccccc2)nc1
cytotoxicity at 10 µM: 1.76%

CC(=O)N1CCN(CCNS(=O)(=O)c2ccc(F)c(F)c2)CC1
cytotoxicity at 10 µM: 8.81%

CCS(=O)(=O)CC(C)N(C)C(=O)NCCc1cccc(F)c1F (configuration not stated)
cytotoxicity at 10 µM: 8.28%

CC(CCSc1ccccc1)N1CCCN(C(N)=O)CC1 (configuration not stated)
cytotoxicity at 10 µM: -10.7%

CC(=O)N1CCN(C(=O)C(C)Nc2ccc3ncsc3c2)CC1 (configuration not stated)
cytotoxicity at 10 µM: -3.25%

CC(=O)c1cccc(NC(=O)NCCOCC2CC2)c1
cytotoxicity at 10 µM: 5.11%

Cc1cccc(CNC(=O)Nc2ccc3c(c2)CCCC(=O)N3)c1
cytotoxicity at 10 µM: 2.33%

CNC(=O)C1CN(Cc2ccc(C#N)cc2F)c2ccccc2O1 (configuration not stated)
cytotoxicity at 10 µM: 9.44%

Cc1nsc(N2CCCN(c3ccc(C#N)cn3)CC2)n1
cytotoxicity at 10 µM: -1.32%

CN(Cc1ccccc1O)C(=O)Nc1cc(F)cc(N2CCCC2)c1
cytotoxicity at 10 µM: 7.93%

COCC(C)(NC(=O)c1cc(Cl)c(-n2cccc2)cc1OC)C(N)=O (configuration not stated)
cytotoxicity at 10 µM: -4.15%

Fc1ccc(CNc2ccccc2Cn2cncn2)cc1
cytotoxicity at 10 µM: -0.719%

Cc1nc(C2CCCN2C(=O)CNS(C)(=O)=O)no1 (configuration not stated)
cytotoxicity at 10 µM: 17.1%

COc1c(CNC2CCCOc3ccccc32)c(C)nn1C (configuration not stated)
cytotoxicity at 10 µM: 1.86%

COc1ccc(CNC(=O)NC2CCN(CC(F)F)CC2)cc1C
cytotoxicity at 10 µM: 1.11%

Cc1cnc(CN(Cc2ccccc2)CC(O)c2cccs2)cn1 (configuration not stated)
cytotoxicity at 10 µM: -15.4%

Cc1nc(CCNC(=O)NC2CCN(c3ncccn3)CC2)cs1
cytotoxicity at 10 µM: -11.8%

COCCN1CC(C(=O)N(C)Cc2cc(-c3cccnc3)no2)CC1=O (configuration not stated)
cytotoxicity at 10 µM: -1.99%

O=C(CNc1cc(-c2ccccc2)nc2ccnn12)NC1CC1
cytotoxicity at 10 µM: -10.5%

CCn1nc(CC(C)C)cc1C(=O)N1CC(N2CCCCC2C)C1 (configuration not stated)
cytotoxicity at 10 µM: -12.4%

CCn1nccc1C(=O)N1CCCCC1CCc1ccc(O)cc1 (configuration not stated)
cytotoxicity at 10 µM: 2.62%

O=C(CCc1cc2n(n1)CCCNC2)N1CCN(C2CCCC2)C(=O)C1
cytotoxicity at 10 µM: 2.68%

Cc1ccc(CN2CCNC(=O)C2CC(=O)NCc2n[nH]c(C)n2)cc1 (configuration not stated)
cytotoxicity at 10 µM: -3.83%

Cc1nc(CN2CCC(C(=O)O)(n3ccc(C(C)C)n3)CC2)co1
cytotoxicity at 10 µM: -125%

COc1cccc(-n2cc(CN(C)C(=O)c3cc[nH]n3)cn2)c1
cytotoxicity at 10 µM: 16.3%

CCc1nc(N)sc1C(=O)N1CCC(c2cc(O)nc(C)n2)CC1
cytotoxicity at 10 µM: -2.56%

CN(CCn1ccnc1-c1ccccn1)S(C)(=O)=O
cytotoxicity at 10 µM: 12%

CN1CC2(CCCN(Cc3cccc(CCN)c3)C2)OC1=O (configuration not stated)
cytotoxicity at 10 µM: 20%

Cn1cncc1C(=O)N1CCCC(c2ccn[nH]2)C1 (configuration not stated)
cytotoxicity at 10 µM: -4.78%

CC(c1cncs1)N(C)Cc1ccc(CCC(C)(C)O)cc1 (configuration not stated)
cytotoxicity at 10 µM: 4.68%

Cn1cc(C(=O)N2CC[C@@]3(O)CCN(C(=O)C4CCCC4)C[C@H]3C2)cn1
cytotoxicity at 10 µM: -138%

CCn1c(C2CCN(C(=O)c3cc(Cl)no3)CC2)nn(C)c1=O
cytotoxicity at 10 µM: -10.5%

CN1CCC(CNC(=O)c2cccc(CN3CCCCCC3)c2)C1 (configuration not stated)
cytotoxicity at 10 µM: -5.39%

O=S(=O)(Cc1c(F)cccc1Cl)NCCCN1CCCCCC1
cytotoxicity at 10 µM: -10%

CCCOC(=O)N1CCC(c2nnc(Cn3cccn3)n2C2CC2)CC1
cytotoxicity at 10 µM: -8.52%

COCCN(C)C[C@@H]1CN(c2cc(C)nc3ccccc23)C[C@@H]1CO
cytotoxicity at 10 µM: -1.92%

COCCC(=O)N1CCC2(CC1)CC(c1ccccc1)CN(C)C2 (configuration not stated)
cytotoxicity at 10 µM: -14.4%

Cc1nc(CN(C)C2CCN(Cc3ccc(Cl)s3)C2)no1 (configuration not stated)
cytotoxicity at 10 µM: -2.84%

CCc1nc(C(=O)N2CCOCC2)nn1-c1ccccc1Cl
cytotoxicity at 10 µM: -9.29%

CC(=O)N1CCC(NC(=O)N(C)Cc2c(C)noc2C)CC1
cytotoxicity at 10 µM: -6.33%

Cc1ccsc1CNCC1CCCN1c1cccnn1 (configuration not stated)
cytotoxicity at 10 µM: -4.48%

CCN(Cc1ccc2c(c1)OCO2)C(=O)c1cccnc1O
cytotoxicity at 10 µM: -9.51%

Clc1snnc1CN1CCCC1Cn1cccn1 (configuration not stated)
cytotoxicity at 10 µM: -17.9%

CCc1n[nH]c(C2CN(C(=O)c3ccc(NC4CC4)nc3)CCO2)n1 (configuration not stated)
cytotoxicity at 10 µM: 5.77%

COc1ccc(OC)c(C(=O)N(C)Cc2nnc3ccccn23)c1
cytotoxicity at 10 µM: -0.972%

Cc1cnn(CC2CCCN2C(=O)c2ccc(OC(C)C)nc2)c1 (configuration not stated)
cytotoxicity at 10 µM: -6.13%

COc1ncccc1C(=O)N1C[C@@H]2COC[C@]2(CN(C)C)C1
cytotoxicity at 10 µM: -143%

c1cc(CNCc2ccnc(N3CCOCC3)c2)c2c(c1)OCO2
cytotoxicity at 10 µM: 2.75%

Cc1cccc(CN2CCOCC3(CCN(C4CCOCC4)C3)C2)n1 (configuration not stated)
cytotoxicity at 10 µM: -0.124%

Cc1nnc(N2C[C@@H](OCC3CCCC3)[C@H]3OCCC[C@H]32)s1
cytotoxicity at 10 µM: 14.3%

COCCN1C[C@@H]2CC[C@H]1CN(Cc1nc3ccccc3n1C)C2
cytotoxicity at 10 µM: -11.2%

COCC1N(C(=O)c2ccc3c(c2)OCCCO3)C2CCC1(O)CC2 (configuration not stated)
cytotoxicity at 10 µM: -5.3%

CCn1c(=O)[nH]c2cn(-c3cccc(Cl)c3)c(=O)n21
cytotoxicity at 10 µM: 0.0452%

Cc1cc(C)n(CC(=O)N2C[C@H]3CC[C@@H](C2)N(CC2CCC2)C3)c(=O)n1
cytotoxicity at 10 µM: 13.3%
